Experimental data from ChEMBL document CHEMBL4842360, “Discovery of a Bicyclic Peptidyl Pan-Ras Inhibitor” (J Med Chem, 2021).
Active and inactive are the calls of the source. The calls are words filed in the database; no cut-off is given here. Numbered stars: 1 amine (or outer) side, 2 acyl side, 3 side chain; on linkers, the order of the positions; unused ones are H or OH. Bridge positions count the residues as written; N and C are the ends. Square brackets hold non-standard residues; d marks the D form. Peptide text beside a SMILES is read from it. Trimesoyl = O=C(c1cc(C(=O)[*:2])cc(C(=O)[*:3])c1)[*:1]; d2Nal = N[C@H](Cc1ccc2ccccc2c1)C(=O)O; Phg = N[C@H](C(=O)O)c1ccccc1; Orn = NCCC[C@H](N)C(=O)O; Dap = NC[C@H](N)C(=O)O

Legend:
Albumin = Albumin (Bos taurus, UniProt P02769); test: Binding affinity to bovine serum albumin; assay type: ADME
Method in brief: (§1)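 Fluorescein-labeled peptide (100 nM) incubated 1 h at RT with varying concentrations of control protein (BSA, GST-RBD, PNP, PTP1B or MDM2). KD derived from fluorescence polarization titration curves.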

Homo sapiens = species: Homo sapiens; test: Binding affinity to glutathione-S-transferase (unknown origin); method in brief: as §1
[1] = molecular target: T1, Tyrosine-protein phosphatase non-receptor type 1 (Homo sapiens) (UniProt P18031); test: Binding affinity to PTP1B (unknown origin); method in brief: as §1
T1 sequence (whole entry): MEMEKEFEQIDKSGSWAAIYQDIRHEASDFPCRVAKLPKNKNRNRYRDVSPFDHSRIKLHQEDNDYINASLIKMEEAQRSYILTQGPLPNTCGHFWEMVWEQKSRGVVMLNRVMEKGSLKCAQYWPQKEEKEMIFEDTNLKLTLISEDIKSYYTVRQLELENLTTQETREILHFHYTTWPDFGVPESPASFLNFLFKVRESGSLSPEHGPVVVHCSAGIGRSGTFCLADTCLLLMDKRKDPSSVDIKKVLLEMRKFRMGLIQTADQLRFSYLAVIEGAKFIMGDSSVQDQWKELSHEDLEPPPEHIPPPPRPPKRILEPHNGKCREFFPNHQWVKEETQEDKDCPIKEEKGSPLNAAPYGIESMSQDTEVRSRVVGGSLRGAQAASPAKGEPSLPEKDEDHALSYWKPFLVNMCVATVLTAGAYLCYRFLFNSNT

[2] = molecular target: E3 ubiquitin-protein ligase Mdm2 (Homo sapiens) (UniProt Q00987); test: Binding affinity to MDM2 (unknown origin); method in brief: as §1
[3] = Drug localization in human HeLa cells assessed as mean fluorescence intensity at 5 uM incubated for 2 hrs in presence of 1% FBS by flow cytometry relative to CPP12; assay type: ADME, cell-based
Method in brief: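 HeLa cells treated with 5 μM fluorescein-labeled peptide and analysed by flow cytometry. Mean fluorescence intensity expressed relative to FITC-labeled CPP12 (100%).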

[4] = Drug distribution in human HeLa cells assessed as fluorescent puncta in cytoplasmic region at 5 uM incubated for 2 hrs by live-cell confocal microscopy; assay type: ADME, cell-based
Method in brief: (§2)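 HeLa, H358 or A549 cells treated with 5 μM fluorescein-labeled peptide for 2 h, then imaged by live-cell confocal microscopy for intracellular fluorescence pattern.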

[5] = Drug distribution in human A549 cells assessed as diffuse fluorescence throughout the entire cell volume at 5 uM incubated for 2 hrs by live-cell confocal microscopy; assay type: ADME, cell-based; conditions: a549, 2 h; method in brief: as §2
[6] = Drug distribution in human NCI-H358 cells assessed as accumulation in plasma membrane at 5 uM incubated for 2 hrs by live-cell confocal microscopy; assay type: ADME, cell membranes; conditions: nci-h358, 2 h; method in brief: as §2
[7] = Drug distribution in human A549 cells assessed as accumulation in plasma membrane at 5 uM incubated for 2 hrs by live-cell confocal microscopy; assay type: ADME, cell membranes; conditions: a549, 2 h; method in brief: as §2
A549 [8] = test: Antiproliferative activity against human A549 cells harboring KRAS G12S mutant incubated for 96 hrs by CellTiter-Glo2 assay; assay type: functional, cell-based; conditions: A549, 96 h
Method in brief: (§3)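 Cells plated at 5,000/well, grown overnight, then exposed to serially diluted peptide (0–40 μM) in medium with 10% FBS for 96 h at 37 °C, 5% CO2. Viability read by CellTiter-Glo 2.0 luminescence after 15 min at RT.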

[9] = Antiproliferative activity against human NCI-H1915 cells harboring HRas Q61L mutant incubated for 96 hrs by CellTiter-Glo2 assay; assay type: functional, cell-based; conditions: NCI-H1915, Lung; method in brief: as §3
HEK-293T = test: Cytotoxicity against HEK293T cells incubated for 96 hrs by CellTiter-Glo2 assay; assay type: cell-based; conditions: Homo sapiens; method in brief: as §3
NCI-H358 [10] = test: Induction of apoptosis in human NCI-H358 cells assessed as live cells at 1 uM incubated for 24 hrs by Alexa Fluor 488 annexin V/propidium iodide staining based assay (reference value: 87%); assay type: functional
NCI-H358 [11] = test: Induction of apoptosis in human NCI-H358 cells assessed as late apoptotic cells at 1 uM incubated for 24 hrs by Alexa Fluor 488 annexin V/propidium iodide staining based assay (reference value: […]); assay type: functional
NCI-H358 [12] = test: Induction of apoptosis in human NCI-H358 cells assessed as live cells at 5 uM incubated for 24 hrs by Alexa Fluor 488 annexin V/propidium iodide staining based assay (reference value: 87%); assay type: functional
NCI-H358 [13] = test: Induction of apoptosis in human NCI-H358 cells assessed as necrotic cells at 5 uM incubated for 24 hrs by Alexa Fluor 488 annexin V/propidium iodide staining based assay (reference value: 0.699%); assay type: functional
NCI-H358 [14] = test: Induction of apoptosis in human NCI-H358 cells assessed as live cells at 10 uM incubated for 24 hrs by Alexa Fluor 488 annexin V/propidium iodide staining based assay (reference value: 87%); assay type: functional
NCI-H358 [15] = test: Induction of apoptosis in human NCI-H358 cells assessed as early apoptotic cells at 10 uM incubated for 24 hrs by Alexa Fluor 488 annexin V/propidium iodide staining based assay (reference value: 3.05%); assay type: functional
NCI-H358 [16] = test: Induction of apoptosis in human NCI-H358 cells assessed as late apoptotic cells at 10 uM incubated for 24 hrs by Alexa Fluor 488 annexin V/propidium iodide staining based assay (reference value: […]); assay type: functional
NCI-H358 [17] = test: Induction of apoptosis in human NCI-H358 cells assessed as necrotic cells at 10 uM incubated for 24 hrs by Alexa Fluor 488 annexin V/propidium iodide staining based assay (reference value: 0.699%); assay type: functional
A549 [18] = test: Antitumor activity against human A549 cells xenografted in mouse assessed as average tumor volume at 1 mg/kg, iv administered for 9 days measured every other day (reference value: 100 mm3); assay type: functional; conditions: time 9 day
Method in brief: (§4)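 Nude mice given ~1.5 million A549 cells subcutaneously. Once tumors reached ~40 mm3, groups of n = 6 received peptide at 1 or 5 mg/kg/day or PBS vehicle by tail-vein injection for 9 days. Tumor volume was tracked, and tumors were weighed at harvest.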

A549 [19] = test: Antitumor activity against human A549 cells xenografted in mouse assessed as average tumor volume at 5 mg/kg, iv administered for 9 days measured every other day (reference value: 100 mm3); assay type: functional; conditions: time 9 day; method in brief: as §4
A549 [20] = test: Antitumor activity against human A549 cells xenografted in mouse assessed as reduction in tumor growth at 5 mg/kg, iv administered for 9 days measured every other day; assay type: functional; set-up: scale not given: the % may be the effect or the level left; conditions: time 9 day; method in brief: as §4
[21] = Toxicity in mouse xenografted with human A549 cells assessed as effect on body weight at 1 to 5 mg/kg, iv administered for 9 days; assay type: organism-based; conditions: in vivo, 216 h, dose 1-5 mg/kg, time 9 day
Method in brief: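 About 1.5 million A549 cells given subcutaneously to nude mice. Dosing began once tumors reached ~40 mm3, with n = 6 per group. Mice received 1 or 5 mg/kg per day or vehicle (PBS) by tail-vein injection for 9 days. Body weight was monitored alongside tumor volume and weight at harvest.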

NCI-H358 [22] = test: Antitumor activity against human NCI-H358 cells xenografted in mouse assessed as reduction in ERK phosphorylation at 1 to 5 mg/kg, iv administered for 9 days measured every other day by immunohistochemical staining method; assay type: functional, organism-based; conditions: dose 1-5 mg/kg, time 9.0 day
DLD-1 = test: Antiproliferative activity against human DLD-1 cells harboring KRAS G13D mutant incubated for 96 hrs by CellTiter-Glo2 assay; assay type: functional, cell-based; conditions: DLD-1, 96 h; method in brief: as §3

E3 ubiquitin-protein ligase Mdm2 (Homo sapiens), sequence (Q00987 whole entry, looked up): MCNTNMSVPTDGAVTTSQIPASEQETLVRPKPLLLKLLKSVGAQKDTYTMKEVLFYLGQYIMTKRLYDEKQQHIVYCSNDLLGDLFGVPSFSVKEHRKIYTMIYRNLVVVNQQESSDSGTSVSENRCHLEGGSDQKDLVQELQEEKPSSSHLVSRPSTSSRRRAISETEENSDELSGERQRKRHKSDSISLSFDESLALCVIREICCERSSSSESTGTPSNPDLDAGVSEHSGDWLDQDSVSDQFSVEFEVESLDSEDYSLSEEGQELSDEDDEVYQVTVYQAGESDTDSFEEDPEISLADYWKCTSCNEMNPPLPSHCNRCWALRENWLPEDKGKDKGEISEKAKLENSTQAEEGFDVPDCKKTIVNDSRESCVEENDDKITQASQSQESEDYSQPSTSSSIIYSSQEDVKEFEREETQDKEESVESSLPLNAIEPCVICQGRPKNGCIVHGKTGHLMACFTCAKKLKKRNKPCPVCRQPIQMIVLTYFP
Albumin, sequence (P02769 whole entry): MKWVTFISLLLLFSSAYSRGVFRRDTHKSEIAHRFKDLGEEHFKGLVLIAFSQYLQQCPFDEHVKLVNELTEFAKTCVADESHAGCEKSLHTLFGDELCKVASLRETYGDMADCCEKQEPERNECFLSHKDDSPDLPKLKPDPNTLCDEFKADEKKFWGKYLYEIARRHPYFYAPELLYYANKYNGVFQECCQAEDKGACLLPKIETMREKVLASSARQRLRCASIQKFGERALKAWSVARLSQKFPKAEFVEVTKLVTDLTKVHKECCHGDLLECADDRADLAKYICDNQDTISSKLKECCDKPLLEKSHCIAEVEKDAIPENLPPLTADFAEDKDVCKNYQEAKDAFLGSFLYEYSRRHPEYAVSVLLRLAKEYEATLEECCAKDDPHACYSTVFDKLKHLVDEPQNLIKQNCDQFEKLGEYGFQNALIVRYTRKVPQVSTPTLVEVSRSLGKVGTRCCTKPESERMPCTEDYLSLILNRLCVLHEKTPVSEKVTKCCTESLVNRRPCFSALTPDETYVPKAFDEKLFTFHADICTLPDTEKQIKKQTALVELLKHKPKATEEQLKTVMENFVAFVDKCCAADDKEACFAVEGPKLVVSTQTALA

- Kd (Albumin): 57 µM
- Activity (Homo sapiens): inactive
- Activity [1]: inactive
- Activity [2]: inactive
- Drug uptake [3]: 226%
- Drug uptake [4]: Active
- Drug uptake [5]: Active
- Drug uptake [6]: Active
- Drug uptake [7]: Active
- EC50 (A549 [8]): 0.5 µM
- EC50 (DLD-1): 4.9 µM
SMILES: C[C@@H](NC(=O)[C@H](Cc1ccccc1)NC(=O)[C@@H](CCCNC(=N)N)NC(=O)[C@H](CCCN)NC(=O)[C@@H]1CNC(=O)c2cc3cc(c2)C(=O)N[C@H](Cc2ccc4ccccc4c2)C(=O)N[C@@H](CO)C(=O)N[C@@H](CC(N)=O)C(=O)N[C@H](Cc2ccc4ccccc4c2)C(=O)N[C@@H](c2ccccc2)C(=O)N[C@@H](CCCCNC3=O)C(=O)N[C@H](Cc2ccccc2)C(=O)N[C@@H](CCC(N)=O)C(=O)N[C@H](CCCNC(=N)N)C(=O)N[C@@H](CCCNC(=N)N)C(=O)N1)C(N)=O ([d2Nal]SN[d2Nal][Phg]K[dF]Q[dR]R[Dap][Orn][dR]F[dA]-NH2; linker N-6-11 via Trimesoyl)
- EC50 [9]: 6.8 µM
- EC50 (HEK-293T): ≥ 20 µM
- Activity (NCI-H358 [10]): 87.7%
- Activity (NCI-H358 [11]): 8.91%
- Activity (NCI-H358 [12]): 55.1%
- Activity (NCI-H358 [13]): 1.14%
- Activity (NCI-H358 [14]): 15.4%
- Activity (NCI-H358 [15]): 4.11%
- Activity (NCI-H358 [16]): 80%
- Activity (NCI-H358 [17]): 0.493%
- Activity (A549 [18]): 50 mm3
- Activity (A549 [19]): 35 mm3
- Activity (A549 [20]): 100%
- Activity [21]: Non-Toxic
- Activity (NCI-H358 [22]): Active
